Assays:
healthy adults [1] = experiment: Thorough QT/QTc crossover study, Holter ECG recordings; format: in vivo, human
How it was run: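 Three-period crossover in healthy adults (QTcF >450 ms excluded), with 14-day washouts and six Williams-square sequences. Dosing was placebo, a 0.1 mg/kg IV bolus over 30 s, or oral moxifloxacin 400 mg at Hour 1. ECGs came from 24-h Holter recordings read blind, with baseline the mean of −1, −0.5 and −0.25 h values. QTcI/QTcF/QTcB time-matched ddQTc was analysed by linear mixed-effect models with one-sided 95% CI.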

[2] = in vitro and in vivo studies; ref data on file; cited from earlier work
healthy adults [3] = experiment: Treatment-emergent adverse events; format: in vivo, human; settings: 0.1 mg/kg IV single dose

| Molecule | number of subjects with QTcF intervals >450 but ≤480 milliseconds (healthy adults [1]; healthy subjects, single dose) | percentage of subjects with QTcF intervals >450 but ≤480 milliseconds (healthy adults [1]; healthy subjects, single dose) [%] | peak mean difference in dQTcI and dQTcF vs placebo (healthy adults [1]; moxifloxacin 400 mg oral, 2 hours after administration (Hours 3 and 4)) | lower bound of ddQTcF vs placebo at prespecified timepoints (healthy adults [1]; moxifloxacin 400 mg oral, Hours 2, 3, 4 and 5) | lower bound of the one-sided 95% CI of ddQTcF vs placebo (healthy adults [1]; moxifloxacin 400 mg oral, Hours 3 to 10 (2–9 hours after moxifloxacin dosing)) [milliseconds] | metabolism [2] | effects on heart rate, PR interval, or QRS interval (healthy adults [1]; healthy subjects, 0.1 mg/kg IV single dose) | subjects with >30 milliseconds increase in QTcF (healthy adults [1]; healthy subjects, single dose) | slope of linear relationship between ddQTcF and plasma concentration (healthy adults [1]; linear mixed-effects model, P = 0.126, 90% CI (<−0.0005, 0.002), not statistically significant) | subjects with cardiac disorder TEAE (healthy adults [3]) | severity of TEAEs (healthy adults [3]; healthy subjects) |
| --- | --- | --- | --- | --- | --- | --- | --- | --- | --- | --- | --- |
| COc1c(N2C[C@@H]3CCCN[C@@H]3C2)c(F)cc2c(=O)c(C(=O)O)cn(C3CC3)c12 [moxifloxacin] | five | 8.3 | around 12 milliseconds | above 5 milliseconds | > 5 | – | – | – | – | – | – |
| peginesatide | 0 subjects | – | – | – | – | negligible metabolism | no peginesatide-related effects | no subject | 0.001 | No subject | mild or moderate |

— publication PMC4489320 (Clinical Pharmacology in Drug Development, 2014)
